Test results taken from ChEMBL document CHEMBL1128448, “Synthesis and antifungal activity of new azole derivatives containing an N-acylmorpholine ring” (1995).
In brackets after ≈: the same amount, converted by molar mass.

What was measured:
Candida parapsilosis [1] = assay: Evaluation of In vitro antifungal activity against Candida parapsilosis 2.07 by broth macro dilution method; type: functional; conditions: Lodderomyces parapsilosis
Procedure, shortened: (§1)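 Yeast MIC and MFC by broth macrodilution per NCCLS M27-P in RPMI-1640 buffered with 0.165 M MOPS. Fluconazole in sterile water, other drugs in DMSO. C. parapsilosis ATCC 22019 is the reference strain in each run. MIC is the lowest concentration with turbidity ≤ the 80% inhibition standard. For MFC, 0.04 mL from clear tubes is plated on Sabouraud agar; MFC is the lowest concentration giving ≤1 colony.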

Candida albicans [2] = assay: In vitro evaluation of minimum inhibitory concentration against Candida albicans 76; type: functional; conditions: Candida albicans; read-out: MIC
Procedure, shortened: (§2)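 Stocks are 800 μg/mL in 50% ethanol. Each plate gets 10 μL of inoculum at 10^5 cfu/mL. Incubation at 25 °C, 48 h for yeasts and 120 h for dermatophytes and molds. Organisms are ATCC strains or clinical isolates.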

Nakaseomyces glabratus = assay: In vitro evaluation of minimum inhibitory concentration against Torulopsis glabrata 78; type: functional; procedure, shortened: as §2
Mus sp. [3] = assay: In vivo evaluation of % survival rate after peroral administration on 3rd day at dose 0.5 mg/kg; type: functional; conditions: route oral
Candida parapsilosis [4] = assay: Evaluation of In vitro antifungal activity against Candida parapsilosis ATCC 22019 by broth macro dilution method; type: functional; conditions: Lodderomyces parapsilosis; procedure, shortened: as §1
Candida albicans [5] = assay: Evaluation of In vitro antifungal activity against Candida albicans C52 by broth macro dilution method; type: functional; procedure, shortened: as §1
Candida albicans [6] = assay: Evaluation of […] antifungal activity against Candida albicans 60 by broth macro dilution method; type: functional; procedure, shortened: as §1
Mus sp. [7] = assay: In vivo evaluation of % survival rate after peroral administration on 3rd day at dose 1 mg/kg; type: functional; conditions: Mus sp., po
Candida albicans [8] = assay: In vivo evaluation of minimum inhibitory concentration against Candida albicans 60; type: functional; conditions: Candida albicans; read-out: MIC
Procedure, shortened: (§3)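 Broth macrodilution MIC following NCCLS M27-P, in RPMI-1640 buffered with 0.165 M MOPS. Fluconazole was dissolved in water and other drugs in DMSO. C. parapsilosis ATCC 22019 served as the reference strain in every run. MIC was the lowest concentration giving turbidity at or below the 80% inhibition standard.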

[9] = tested on: Meyerozyma guilliermondii; assay: Evaluation of In vitro antifungal activity against Candida guilliermondii 26 by broth macro dilution method; type: functional; procedure, shortened: as §1
Candida albicans [10] = assay: Evaluation of In vitro antifungal activity against Candida albicans 60 by broth macro dilution method
Nannizzia gypsea = assay: In vitro evaluation of minimum inhibitory concentration against Microsporum gypseum 22; type: functional; procedure, shortened: as §2
[11] = tested on: Meyerozyma guilliermondii; assay: In vitro evaluation of minimum inhibitory concentration against Candida guilliermondii 26; type: functional; procedure, shortened: as §2
Candida albicans [12] = assay: Evaluation of In vitro antifungal activity against Candida albicans 76 by broth macro dilution method; type: functional; procedure, shortened: as §1
Candida tropicalis [13] = assay: Evaluation of In vitro antifungal activity against Candida tropicalis 50 by broth macro dilution method; type: functional; procedure, shortened: as §1
Trichophyton benhamiae = assay: In vitro evaluation of minimum inhibitory concentration against Trichophyton mentagrophytes 23; type: functional, Arthroderma benhamiae; conditions: Trichophyton benhamiae; read-out: MIC; procedure, shortened: as §2
Candida albicans [14] = assay: Evaluation of In vitro antifungal activity against Candida albicans 2.01 by broth macro dilution method; type: functional; procedure, shortened: as §1
Candida tropicalis [15] = assay: Evaluation of In vitro antifungal activity against Candida tropicalis 2.11 by broth macro dilution method; type: functional; procedure, shortened: as §1
Kluyveromyces marxianus = assay: Evaluation of In vitro antifungal activity against Candida pseudotropicalis ATCC 28838 by broth macro dilution method; type: functional; procedure, shortened: as §1
Mus sp. [16] = assay: In vivo evaluation of % survival rate after peroral administration on 5th day at dose 1 mg/kg; type: functional; conditions: Mus sp., po
Rattus norvegicus [17] = assay: In vivo evaluation of antifungal activity against vaginal candidosis in rat at dose 0.1 mg/kg on 15th day; type: functional
Procedure, shortened: (§4)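 Groups of 10 female Wistar rats given estradiol 25 mg/kg sc on day -5, then vaginally inoculated with C. albicans on day 0. Infection is confirmed by culture of day-3 swabs. Compound is dosed orally once daily on days 3–5; controls get vehicle. Cure is scored by culture of vaginal swabs taken on days 10 and 15.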

Candida albicans [18] = assay: In vivo evaluation of minimum inhibitory concentration against Candida albicans 406; type: functional; conditions: Candida albicans; read-out: MIC; procedure, shortened: as §3
Mus sp. [19] = assay: In vivo evaluation of % survival rate after peroral administration on 7th day at dose 1 mg/kg; type: functional; conditions: Mus sp., po
Mus sp. [20] = assay: In vivo evaluation of % survival rate after peroral administration on 9th day at dose 0.5 mg/kg; type: functional; conditions: Mus sp., po
Microsporum canis = assay: In vitro evaluation of minimum inhibitory concentration against Microsporum canis 47; type: functional; procedure, shortened: as §2
Rattus norvegicus [21] = assay: In vivo evaluation of antifungal activity against vaginal candidosis in rat at dose 0.1 mg/kg on 10th day; type: functional; procedure, shortened: as §4
Rattus norvegicus [22] = assay: In vivo evaluation of antifungal activity against vaginal candidosis in rat at dose 0.25 mg/kg on 10th day; type: functional
Procedure, shortened: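 Groups of 10 female Wistar rats given estradiol 25 mg/kg sc on day -5, infected intravaginally with C. albicans by sterile swab on day 0; infection confirmed on day 3 by swab culture (TSB, then Sabouraud agar). Oral dosing once daily on days 3, 4, 5; vehicle controls. Vaginal swabs cultured on days 10 and 15; read-out % cured (culture-negative).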

Candida albicans [23] = assay: Evaluation of In vitro antifungal activity against Candida albicans 31 by broth macro dilution method; type: functional; procedure, shortened: as §1

C[C@@H](NC(=O)c1ccc(C(F)(F)F)cc1)[C@](O)(Cn1cncn1)c1ccc(F)cc1F
MFC (Candida parapsilosis [1]): 64 µg/mL (≈ 145 µM)
MIC (Candida parapsilosis [1]): 0.063 µg/mL (≈ 0.143 µM)
MIC (Candida albicans [2]): 80 µg/mL (≈ 182 µM)
MIC (Nakaseomyces glabratus): 20 µg/mL (≈ 45.4 µM)
survival at 0.5 mg/kg (Mus sp. [3]): 100%
MFC (Candida parapsilosis [4]): 2 µg/mL (≈ 4.54 µM)
MIC (Candida parapsilosis [4]): 0.125 µg/mL (≈ 0.284 µM)
MFC (Candida albicans [5]): > 64 µg/mL
MIC (Candida albicans [5]): < 0.031 µg/mL
MIC (Candida albicans [6]): < 0.031 µg/mL
survival at 1 mg/kg (Mus sp. [7]): 100%
MIC (Candida albicans [8]): 0.15 µg/mL (≈ 0.341 µM)
MFC [9]: 4 µg/mL (≈ 9.08 µM)
MIC [9]: 0.25 µg/mL (≈ 0.568 µM)
MFC (Candida albicans [10]): > 64 µg/mL
MIC (Nannizzia gypsea): 10 µg/mL (≈ 22.7 µM)
MIC [11]: 0.63 µg/mL (≈ 1.43 µM)
MFC (Candida albicans [12]): > 64 µg/mL
MIC (Candida albicans [12]): < 0.031 µg/mL
MFC (Candida tropicalis [13]): > 64 µg/mL
MIC (Candida tropicalis [13]): 1 µg/mL (≈ 2.27 µM)
MIC (Trichophyton benhamiae): 40 µg/mL (≈ 90.8 µM)
MFC (Candida albicans [14]): > 64 µg/mL
MIC (Candida albicans [14]): 0.125 µg/mL (≈ 0.284 µM)
MFC (Candida tropicalis [15]): 64 µg/mL (≈ 145 µM)
MIC (Candida tropicalis [15]): 0.25 µg/mL (≈ 0.568 µM)
MFC (Kluyveromyces marxianus): 2 µg/mL (≈ 4.54 µM)
survival at 1 mg/kg (Mus sp. [16]): 100%
Cure rate (Rattus norvegicus [17]): 20%
MIC (Candida albicans [18]): 0.15 µg/mL (≈ 0.341 µM)
survival at 1 mg/kg (Mus sp. [19]): 100%
survival at 0.5 mg/kg (Mus sp. [20]): 70%
MIC (Microsporum canis): 20 µg/mL (≈ 45.4 µM)
Cure rate (Rattus norvegicus [21]): 0%
Cure rate (Rattus norvegicus [22]): 100%
MFC (Candida albicans [23]): > 64 µg/mL
